According to ChEMBL document CHEMBL4342493, “Design and Optimization of 3'-(Imidazo[1,2-a]pyrazin-3-yl)-[1,1'-biphenyl]-3-carboxamides as Selective DDR1 Inhibitors” (ACS Med Chem Lett, 2020):

What was measured:
[1] = biological target: T1, Epithelial discoidin domain-containing receptor 1 (Homo sapiens, UniProt Q08345); assay: Inhibition of recombinant human GST-tagged DDR1 catalytic domain (440 to 876 residues) expressed in baculovirus expression system using Fluorescein-poly GAT as substrate incubated for 1 hr in presence of ATP by LanthaScreen Eu kinase assay
Homo sapiens = organism: Homo sapiens; assay: Selectivity index, ratio of IC50 for recombinant human GST-tagged DDR2 cytoplasmic domain (427 to 855 residues) expressed in baculovirus expression system to IC50 for recombinant human GST-tagged DDR1 catalytic domain (440 to 876 residues) expressed in baculovirus expression system using Fluorescein-poly GAT as substrate incubated for 1 hr in presence of ATP by LanthaScreen Eu kinase assay
Procedure, shortened: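 Ratio of DDR2 IC50 to DDR1 IC50. Both kinases were measured by LanthaScreen Eu kinase assay. Each IC50 is the mean of three independent experiments, with variation <20%.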

[2] = biological target: T1, Epithelial discoidin domain-containing receptor 1; assay: Binding affinity to wild type human partial length DDR1 (R565 to V876 residues) expressed in bacterial expression system after 1 hr by Kinomescan method
Procedure, shortened: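 KINOMEscan binding; Kd determined for DDR1 and the off-target kinases DDR2, CAMK1D, CLK4 and TTK.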

NCI-H1299 [3] = assay: Antiproliferative activity against human H1299 cells assessed as reduction in cell viability after 72 hrs by CCK-8 assay; assay type: functional, cell-based; conditions: NCI-H1299, 72 h
Procedure, shortened: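 CCK-8 proliferation assay in H1299 cells; IC50 derived from dose-response; means of three independent experiments.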

NCI-H1299 [4] = assay: Antiinvasive activity against human H1299 cells after 24 hrs by crystal violet staining based transwell assay; assay type: functional, cell-based
Procedure, shortened: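 H1299 NSCLC cells; transwell invasion assay over 24 h with compound at 1.25, 2.5 and 5.0 μM; invasion expressed relative to blank control.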

T1 sequence (Q08345 whole entry, the tested form may be a part): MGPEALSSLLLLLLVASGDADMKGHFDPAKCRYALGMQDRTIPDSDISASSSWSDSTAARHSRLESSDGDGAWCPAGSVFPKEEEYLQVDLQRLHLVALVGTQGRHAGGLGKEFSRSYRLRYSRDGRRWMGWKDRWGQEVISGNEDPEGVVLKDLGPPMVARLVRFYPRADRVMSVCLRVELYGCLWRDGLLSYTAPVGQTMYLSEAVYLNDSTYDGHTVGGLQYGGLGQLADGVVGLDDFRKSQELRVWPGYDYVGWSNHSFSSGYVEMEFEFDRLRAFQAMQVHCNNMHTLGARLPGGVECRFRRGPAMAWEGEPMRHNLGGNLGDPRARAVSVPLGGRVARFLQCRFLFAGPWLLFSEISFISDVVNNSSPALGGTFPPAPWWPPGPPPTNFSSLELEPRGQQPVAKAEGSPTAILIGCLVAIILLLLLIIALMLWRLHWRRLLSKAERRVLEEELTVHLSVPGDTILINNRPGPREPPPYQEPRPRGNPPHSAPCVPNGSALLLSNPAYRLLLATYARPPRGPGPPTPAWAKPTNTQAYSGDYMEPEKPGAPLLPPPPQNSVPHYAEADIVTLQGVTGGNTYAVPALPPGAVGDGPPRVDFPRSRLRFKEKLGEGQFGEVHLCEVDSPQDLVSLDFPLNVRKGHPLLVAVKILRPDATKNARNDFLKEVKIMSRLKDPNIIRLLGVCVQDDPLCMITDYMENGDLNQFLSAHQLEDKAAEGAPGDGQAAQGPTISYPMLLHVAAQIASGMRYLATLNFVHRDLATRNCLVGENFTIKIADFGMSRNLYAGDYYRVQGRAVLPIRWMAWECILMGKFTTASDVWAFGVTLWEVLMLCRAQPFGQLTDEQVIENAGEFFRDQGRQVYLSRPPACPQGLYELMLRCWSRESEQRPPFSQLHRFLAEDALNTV

CCc1ccc(C(=O)Nc2cc(F)cc(C(F)(F)F)c2)cc1-c1cc(C)cc(-c2cnc3cnccn23)c1
IC50 [1]: 0.0238 µM
Ratio IC50 (Homo sapiens): 73
Kd [2]: 0.0078 µM
IC50 (NCI-H1299 [3]): 6.6 µM
inhibition (NCI-H1299 [4]): Dose-dependent effect
